Data published in EPA's CvTdb concentration-time database.

Experiments:
Rat [1] = assay: concentration in plasma after dosing; details: dosed: Bis 2-Chloroethoxy Methane, 40 mg/kg, iv, Male, Harlan Sprague Dawley
Rat [2] = assay: concentration in plasma after dosing; details: 4 h; dosed: Bis 2-Chloroethoxy Methane; 20 mg/kg; iv; Male; F344
Rat [3] = assay: concentration in thymus after dosing; details: 40 min; dosed: Bis 2-Chloroethoxy Methane; 20 mg/kg; iv; Male; F344
Rat [4] = assay: concentration in plasma after dosing; details: 6 h; dosed: Bis 2-Chloroethoxy Methane; 20 mg/kg; iv; Female; F344
Rat [5] = assay: concentration in heart after dosing; details: 10 min; dosed: Bis 2-Chloroethoxy Methane; 20 mg/kg; iv; Female; F344
Rat [6] = assay: concentration in plasma after dosing; details: dosed: Bis 2-Chloroethoxy Methane, 40 mg/kg, iv, Male, Harlan Sprague Dawley; remark: listed apart in the source
Rat [7] = assay: concentration in plasma after dosing; details: dosed: Fluorotelomer alcohol 8+2, 12 mg/kg, iv, Male, F344
Rat [8] = assay: concentration in kidney after dosing; details: 6 h; dosed: Fluorotelomer alcohol 8+2; 24 mg/kg; oral; Male; Harlan Sprague Dawley
Rat [9] = assay: concentration in brain after dosing; details: 0.5 h; dosed: Fluorotelomer alcohol 8+2; 24 mg/kg; oral; Male; Harlan Sprague Dawley
Rat [10] = assay: concentration in kidney after dosing; details: 1 h; dosed: Perfluorodecanoic acid; 10 mg/kg; oral; Female; Harlan Sprague Dawley
Rat [11] = assay: concentration in kidney after dosing; details: 1 h; dosed: Perfluorodecanoic acid; 10 mg/kg; oral; Male; Harlan Sprague Dawley
Rat [12] = assay: concentration in liver after dosing; details: 3360 h; dosed: Perfluorodecanoic acid; 10 mg/kg; oral; Female; Harlan Sprague Dawley
Rat [13] = assay: concentration in liver after dosing; details: 864 h; dosed: Perfluorodecanoic acid; 10 mg/kg; oral; Male; Harlan Sprague Dawley
Rat [14] = assay: concentration in plasma after dosing; details: 1.5 h; dosed: Primidone; 30 mg/kg; oral; Female; F344
Rat [15] = assay: concentration in plasma after dosing; details: 12 h; dosed: Primidone; 130 mg/kg; oral; Male; Harlan Sprague Dawley
Rat [16] = assay: concentration in plasma after dosing; details: 18 h; dosed: Primidone; 30 mg/kg; oral; Female; F344
Rat [17] = assay: concentration in thymus after dosing; details: 10 min; dosed: Thiodiglycolic Acid; 20 mg/kg; iv; Male; F344
Rat [18] = assay: concentration in plasma after dosing; details: 4 h; dosed: Thiodiglycolic Acid; 20 mg/kg; iv; Female; Harlan Sprague Dawley
Rat [19] = assay: concentration in plasma after dosing; details: 4 h; dosed: Thiodiglycolic Acid; 20 mg/kg; iv; Male; Harlan Sprague Dawley
Rat [20] = assay: concentration in liver after dosing; details: 20 min; dosed: Thiodiglycolic Acid; 20 mg/kg; iv; Female; F344
Rat [21] = assay: concentration in thymus after dosing; details: 20 min; dosed: Thiodiglycolic Acid; 20 mg/kg; iv; Female; Harlan Sprague Dawley
Rat [22] = assay: concentration in heart after dosing; details: 5.333 h; dosed: Thiodiglycolic Acid; 20 mg/kg; iv; Female; Harlan Sprague Dawley
human = assay: concentration in blood after dosing; negative times count back from the end of exposure; details: dosed: trichloroethylene, inhalation
How it was run: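 Points were largely digitised from plot screenshots with WebPlotDigitizer or otherwise copied from tables, and they remain in the units each source reported. They come from published in vivo toxicokinetic studies and two structured collections. Sampling and analytical methods follow each source and were often not reported.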

ClCCOCOCCCl [Bis 2-Chloroethoxy Methane]
concentration in plasma [ng/mL]
Details | 5.333 h | 8 h | 10 min | 40 min
Rat [1] | – | 15.5 | – | 6610
Rat [6] | 67 | – | 22600 | –

Details | concentration in heart [ng/g] | concentration in plasma [ng/mL] | concentration in thymus [ng/g]
Rat [2] | – | 83.3 | –
Rat [3] | – | – | 8210
Rat [4] | – | 16.9 | –
Rat [5] | 11400 | – | –

OCCC(F)(F)C(F)(F)C(F)(F)C(F)(F)C(F)(F)C(F)(F)C(F)(F)C(F)(F)F [Fluorotelomer alcohol 8+2]
Rat [7]
Details | concentration in plasma [ng/mL]
0.75 h | 756
12 h | 13.3

Details | concentration in brain [ng/g] | concentration in kidney [ng/g]
Rat [8] | – | 366
Rat [9] | 1810 | –

O=C(O)C(F)(F)C(F)(F)C(F)(F)C(F)(F)C(F)(F)C(F)(F)C(F)(F)C(F)(F)C(F)(F)F [Perfluorodecanoic acid]
Details | concentration in kidney [ng/g] | concentration in liver [ng/g]
Rat [10] | 22800 | –
Rat [11] | 10800 | –
Rat [12] | – | 7670
Rat [13] | – | 54300

CCC1(c2ccccc2)C(=O)NC(=O)NC1=O [Phenobarbital]
Details | concentration in plasma [ng/mL]
Rat [14] | 380
Rat [15] | 2490
Rat [16] | 1060

O=C(O)CSCC(=O)O [Thiodiglycolic Acid]
Details | concentration in heart [ng/g] | concentration in liver [ng/g] | concentration in plasma [ng/mL] | concentration in thymus [ng/g]
Rat [17] | – | – | – | 9340
Rat [18] | – | – | 324 | –
Rat [19] | – | – | 339 | –
Rat [20] | – | 162000 | – | –
Rat [21] | – | – | – | 8060
Rat [22] | 642 | – | – | –

O=C(O)C(Cl)(Cl)Cl [trichloroacetic acid]
concentration in blood [mg/kg], human, duration: 2 hr - 20 min
Details | 0 h | 0.5 h | 1 h | 1.5 h | 2 h | 21 h
1348 mg | 3 | 3.5 | 3.7 | 4.1 | 4.5 | 13.3
1681 mg | 2.8 | 3.6 | 3.9 | 4.5 | 5.2 | 13.6
3907 mg | 3 | 3.9 | 4.5 | 5.3 | 5.4 | 17.8

human
Details | concentration in blood
-1.833 h, 1348 mg, duration: 2 hr - 20 min, during exposure | 0.6 mg/kg
-1.833 h, 1681 mg, duration: 2 hr - 20 min, during exposure | 0.4 mg/kg
-1.833 h, 3907 mg, duration: 2 hr - 20 min, during exposure | 0.7 mg/kg
-1 h, 1348 mg, duration: 2 hr - 20 min, during exposure | 1.4 mg/kg
-1 h, 1681 mg, duration: 2 hr - 20 min, during exposure | 1.1 mg/kg
-1 h, 3907 mg, duration: 2 hr - 20 min, during exposure | 1.6 mg/kg
-0.5 h, 1348 mg, duration: 2 hr - 20 min, during exposure | 2.3 mg/kg
-0.5 h, 1681 mg, duration: 2 hr - 20 min, during exposure | 1.7 mg/kg
-0.5 h, 3907 mg, duration: 2 hr - 20 min, during exposure | 2.3 mg/kg
0.1859 h, 100 ppm, duration: 4 hr, person | 3830 ng/mL
0.2626 h, 100 ppm, duration: 4 hr, person | 3950 ng/mL
0.4953 h, 100 ppm, duration: 4 hr, person | 4150 ng/mL
0.7295 h, 100 ppm, duration: 4 hr, person | 3520 ng/mL
1.042 h, 100 ppm, duration: 4 hr, person | 4390 ng/mL
2.008 h, 100 ppm, duration: 4 hr, person | 4230 ng/mL
2.056 h, 100 ppm, duration: 4 hr, person | 4950 ng/mL
4.002 h, 100 ppm, duration: 4 hr, person | 5130 ng/mL
4.087 h, 100 ppm, duration: 4 hr, person | 5830 ng/mL
5.968 h, 100 ppm, duration: 4 hr, person | 6280 ng/mL
6.071 h, 100 ppm, duration: 4 hr, person | 5770 ng/mL
8.056 h, 100 ppm, duration: 4 hr, person | 6100 ng/mL
8.086 h, 100 ppm, duration: 4 hr, person | 6680 ng/mL
10.05 h, 100 ppm, duration: 4 hr, person | 6680 ng/mL
10.13 h, 100 ppm, duration: 4 hr, person | 7050 ng/mL
12.03 h, 100 ppm, duration: 4 hr, person | 7200 ng/mL
12.16 h, 100 ppm, duration: 4 hr, person | 7480 ng/mL
14.01 h, 100 ppm, duration: 4 hr, person | 7110 ng/mL
14.05 h, 100 ppm, duration: 4 hr, person | 7820 ng/mL
16 h, 100 ppm, duration: 4 hr, person | 7960 ng/mL
16.01 h, 100 ppm, duration: 4 hr, person | 7740 ng/mL
17.81 h, 100 ppm, duration: 4 hr, person | 8690 ng/mL
17.98 h, 100 ppm, duration: 4 hr, person | 7930 ng/mL
41.89 h, 100 ppm, duration: 4 hr, person | 8480 ng/mL
44.06 h, 100 ppm, duration: 4 hr, person | 9620 ng/mL
65.95 h, 100 ppm, duration: 4 hr, person | 6780 ng/mL
67.63 h, 100 ppm, duration: 4 hr, person | 7420 ng/mL
89.84 h, 100 ppm, duration: 4 hr, person | 6470 ng/mL
91.02 h, 100 ppm, duration: 4 hr, person | 5310 ng/mL
324 s, 100 ppm, duration: 4 hr, person | 3160 ng/mL

human, 100 ppm, duration: 4 hr, person, during exposure
Details | concentration in blood [ng/mL]
-3.454 h | 294
-3.442 h | 210
-3.04 h | 620
-2.832 h | 741
-1.998 h | 1360
-1.982 h | 1680
-1.033 h | 2270
-0.8992 h | 2830
